This is an account of results in ChEMBL document CHEMBL5104174, “Development of tumor-targeting aza-vesamicol derivatives with high affinity for sigma receptors for cancer theranostics” (RSC Med Chem, 2022).

Data set [1] is described as follows: Stability of the compound in pH 7.4 phosphate buffer assessed as parent compound remaining at 22 to 82 kBq incubated for 24 hrs by RP-HPLC analysis. It counts as physicochemical. The note with it: dose 22-82 kBq, read-out: Stability.
Data set [2] can be described thus: 1-Octanol/PBS partition coefficient, logP of the compound at pH 7.4 by shake flask method. It counts as physicochemical. The procedure, abridged: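 Radioiodinated tracer partitioned between 1-octanol and 0.1 M phosphate buffer pH 7.4 by shake-flask. Ratio of radioactivity in octanol to that in buffer, expressed as log P. Mean ± SD of four samples.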
Data set [3] in a line: Drug uptake in tumor of Balb/c mouse xenografted with human DU-145 cells assessed as radioactivity at 37 kBq, iv and measured upto 24 hrs post-injection by gamma counter analysis. Format: ADME, organism-based, Neoplasm. The note with it: in vivo. The procedure, abridged: (§1)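 About 5 × 10⁶ DU-145 cells injected sc into the right dorsum of 4-week-old male BALB/c nude mice. Sacrificed at 1 and 24 h. Gamma counting, expressed as % injected dose, mean ± SD.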

Data set [4] is described as follows: Metabolic stability in mouse plasma assessed parent compound remaining at 74 to 93 kBq incubated for 24 hrs by RP-HPLC analysis. The following applies: dose 74-93 kBq, read-out: Stability. It counts as ADME, cell-free. The procedure, abridged:
(§2)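 Ice-cold acetonitrile added, centrifuged 1700 g for 15 min at 4 °C, filtered 0.45 μm. Intact tracer measured by RP-HPLC; mean ± SD of three samples.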

Data set [5] is described as follows: Biodistribution in ddY mouse blood assessed as blood clearance by measuring radioactivity at 18 to 33 kBq, iv […] and measured upto 24 hrs post-injection by gamma counter analysis. Format: ADME, organism-based. The note with it: in vivo, dose 18-33 kBq. The procedure, abridged: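 Male ddY mice, 6 weeks old, 28–30 g. Sacrificed at 10, 30 min, 1, 4, 8 and 24 h postinjection. Tissue radioactivity counted in a gamma counter.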

The nature of data set [6]: Drug uptake in tumor of Balb/c mouse xenografted with human DU-145 cells assessed as radioactivity at 37 kBq, iv and measured after 1 hrs post-injection by gamma counter analysis. It counts as ADME, organism-based, Neoplasm. The following applies: in vivo. The procedure, abridged: as §1
Data set [7] can be described thus: Drug uptake in human DU-145 cells assessed as radioactivity at 3.7 kBq incubated for 15 to 120 mins. Format: ADME, cell-based. The following applies: time 15-120 min. The procedure, abridged:
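DU-145 cells grown in RPMI 1640 with 10% FBS, seeded and pre-incubated 24 h. Washed with ice-cold PBS, lysed in 1 M NaOH, counted and normalized to BCA protein. Mean ± SD.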

Data set [8] can be described thus: Biodistribution in ddY mouse neck assessed as radioactivity at 18 to 33 kBq, […] by gamma counter analysis. Format: ADME, organism-based. The following applies: in vivo, iv, dose 18-33 kBq.
A short description of data set [9]: Metabolic stability in mouse plasma assessed parent compound remaining at 74 to 93 kBq incubated for 1 hrs by RP-HPLC analysis. The note with it: dose 74-93 kBq, read-out: Stability. It counts as ADME, cell-free. The procedure, abridged: as §2
Data set [10] addresses T1, Sigma intracellular receptor 2 (Rattus norvegicus, UniProt Q5U3Y7).
T1 sequence (Q5U3Y7 whole entry): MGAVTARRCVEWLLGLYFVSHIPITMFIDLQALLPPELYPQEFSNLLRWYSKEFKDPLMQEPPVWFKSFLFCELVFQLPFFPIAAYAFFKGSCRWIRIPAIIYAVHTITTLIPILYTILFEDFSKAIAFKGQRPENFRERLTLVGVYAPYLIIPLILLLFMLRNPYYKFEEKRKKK
Briefly: Displacement of [3H]DTG from sigma-2 receptor in Sprague-Dawley rat liver membrane incubated for 90 mins in presence of by liquid scintillation counter analysis (+)-pentazocine by liquid scintillation counter analysis. Format: cell membranes.

Data set [11] concerns the target Sigma non-opioid intracellular receptor 1 (Rattus norvegicus, UniProt Q9R0C9). The data set is described as follows: Displacement of (+)-[3H]pentazocine from sigma-1 receptor in Sprague-Dawley rat cerebral membrane incubated for 90 mins by liquid scintillation counter analysis. Format: cell membranes, Cerebrum.
Data set [12] in a line: Biodistribution in liver of Balb/c mouse xenografted with human DU-145 cells assessed as radioactivity at 37 kBq, iv and measured upto 24 hrs post-injection by gamma counter analysis. It counts as ADME, organism-based. The following applies: in vivo. The procedure, abridged:
as §1

Data set [13] can be described thus: Biodistribution in lung of Balb/c mouse xenografted with human DU-145 cells assessed as radioactivity at 37 kBq, iv and measured upto 24 hrs post-injection by gamma counter analysis. Format: ADME, organism-based. The note with it: in vivo. The procedure, abridged: as §1
The nature of data set [14]: Biodistribution in kidney of Balb/c mouse xenografted with human DU-145 cells assessed as radioactivity at 37 kBq, iv and measured upto 24 hrs post-injection by gamma counter analysis. It counts as ADME, organism-based. The note with it: in vivo. A digest of the protocol: as §1
A short description of data set [15]: Drug uptake in thyroid gland of Balb/c mouse xenografted with human DU-145 cells at 50 MBq, iv and measured after 24 hrs post-injection by SPECT/CT analysis. It counts as ADME, organism-based. The following applies: in vivo. A digest of the protocol: (§3)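 DU-145 sc xenografts in BALB/c nude mice. HPLC-purified 123I-tracer given iv, 50 MBq or 38 MBq per tracer. Small-animal SPECT/CT at 24 h postinjection, 0.8 mm voxels.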

The nature of data set [16]: Drug uptake in tumor of Balb/c mouse xenografted with human DU-145 cells at 50 MBq, iv and measured after 24 hrs post-injection by SPECT/CT analysis. Format: ADME, organism-based, Neoplasm. The note with it: in vivo. A digest of the protocol: as §3
Data set [17] in a line: Drug uptake in pancreas of Balb/c mouse xenografted with human DU-145 cells at 50 MBq, iv and measured after 24 hrs post-injection by SPECT/CT analysis. It counts as ADME, organism-based. The note with it: in vivo. A digest of the protocol: as §3
Data set [18] is described as follows: Drug uptake in pancreas of Balb/c mouse xenografted with human DU-145 cells at 38 MBq, iv and measured after 24 hrs post-injection by SPECT/CT analysis. Format: ADME, organism-based. The following applies: in vivo. A digest of the protocol:
as §3

Data set [19] is described as follows: Drug uptake in tumor of Balb/c mouse xenografted with human DU-145 cells at 38 MBq, iv and measured after 24 hrs post-injection by SPECT/CT analysis. Format: ADME, organism-based, Neoplasm. The following applies: in vivo. A digest of the protocol:
as §3

Data set [20] can be described thus: Drug uptake in thyroid gland of Balb/c mouse xenografted with human DU-145 cells at 38 MBq, iv and measured after 24 hrs post-injection by SPECT/CT analysis. Format: ADME, organism-based. The note with it: in vivo. The procedure, abridged:
as §3

Sequence of Sigma non-opioid intracellular receptor 1 (Q9R0C9 whole entry): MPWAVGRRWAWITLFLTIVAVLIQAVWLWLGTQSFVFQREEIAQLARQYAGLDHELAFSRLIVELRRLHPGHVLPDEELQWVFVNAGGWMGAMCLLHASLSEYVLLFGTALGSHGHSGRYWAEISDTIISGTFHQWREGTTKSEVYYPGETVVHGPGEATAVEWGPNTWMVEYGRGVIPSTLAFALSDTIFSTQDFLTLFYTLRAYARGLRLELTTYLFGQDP

For `O[C@H]1CCC[C@@H]1N1CCN(CCc2cccc([125I])c2)CC1` (relative stereo), the remaining at 24 h in data set [1] worked out at 96.9%; in data set [4], 81.3%. Also, the logD in [2] was 2.08. Moreover, the Drug uptake entry in data set [3], in data set [5], in [6], in [7] and in data set [8] was “Active” each time. For the same compound, the remaining at 1 h in [9] worked out at 95.6%.

For `O[C@H]1CCCC[C@@H]1N1CCN(CCc2ccccc2Br)CC1` (relative stereo), the Ki was 41.8 nM in data set [10] and 10.2 nM in data set [11].

Regarding `O[C@H]1CCCC[C@@H]1N1CCN(CCCc2ccc(Br)cc2)CC1` (relative stereo), the inhibitory constant (Ki) was 26 nM in data set [10] and 4.4 nM in data set [11].

As for `O[C@H]1CCCC[C@@H]1N1CCC(c2ccc([125I])cc2)CC1`, the Drug uptake entry in data set [12], in data set [13], in [3] and in data set [14] was “Active” in each case.

For `O[C@H]1CCCC[C@@H]1N1CCN(CCCc2cccc(Br)c2)CC1` (relative stereo), the Ki in data set [10] turned out to be 22.2 nM; in data set [11] it was 7.7 nM.

In the case of `O[C@H]1CCC[C@@H]1N1CCN(CCCc2ccc(Br)cc2)CC1` (relative stereo), the Ki is 12.6 nM in data set [10] and 8.1 nM in data set [11].

In the case of `O[C@H]1CCC[C@@H]1N1CCN(CCCc2cccc(Br)c2)CC1` (relative stereo), the values for the Ki in [10] and in [11] were 8.1 nM and 4.8 nM, respectively.

For the compound `O[C@H]1CCC[C@@H]1N1CCN(CCc2cccc(I)c2)CC1` (relative stereo), the values for the Ki in data set [10] and in data set [11] were 73.6 nM and 7.9 nM, respectively.

`O[C@H]1CCCC[C@@H]1N1CCN(CCCc2ccc([125I])cc2)CC1` (relative stereo): the Drug uptake result in data set [12], in [13], in [3] and in data set [14] was “Active” each time.

Take `O[C@H]1CCC[C@@H]1N1CCN(CCCc2cccc([125I])c2)CC1` (relative stereo): the remaining at 24 h in data set [1] was 96.3%; in data set [4] it was 94.8%. In [2], this compound gave a logD of 2.5. For the same compound, the Drug uptake result in data set [3], in data set [5], in [6], in data set [7] and in [8] was “Active” in each case. Further, the remaining at 1 h in data set [9] came to 96.5%.

`O[C@H]1CCC[C@@H]1N1CCN(CCc2ccc(Br)cc2)CC1` (relative stereo): the Ki worked out at 148 nM in data set [10] and 9.9 nM in [11].

Take `O[C@H]1CCCC[C@@H]1N1CCN(CCc2cccc(Br)c2)CC1` (relative stereo): the Ki amounted to 25.1 nM in [10] and 17.2 nM in data set [11].

For `O[C@H]1CCC[C@@H]1N1CCN(CCc2cccc(Br)c2)CC1` (relative stereo), the Ki was 138 nM in [10] and 12.4 nM in data set [11].

Take `O[C@H]1CCC[C@@H]1N1CCN(CCCc2cccc(I)c2)CC1` (relative stereo): the Ki in data set [10] was 16.9 nM; in [11], 14.6 nM.

For the compound `O[C@H]1CCC[C@@H]1N1CCN(CCc2ccccc2Br)CC1` (relative stereo), the Ki in [10] was 371 nM; in data set [11] it was 21.5 nM.

For `O[C@H]1CCC[C@@H]1N1CCN(CCc2cccc([123I])c2)CC1` (relative stereo), the Drug uptake result in data set [15], in [16] and in data set [17] was “Active” throughout.

For `O[C@H]1CCC[C@@H]1N1CCN(CCCc2cccc([123I])c2)CC1` (relative stereo), the Drug uptake entry in data set [18], in data set [19] and in data set [20] was “Active” throughout.

`O[C@H]1CCCC[C@@H]1N1CCN(CCc2ccc(Br)cc2)CC1` (relative stereo): the Ki in [10] stood at 44.5 nM; in [11], 9.8 nM.

In the case of `O[C@H]1CCCC[C@@H]1N1CCN(CCCc2ccccc2Br)CC1` (relative stereo), the results for the inhibition constant Ki in [10] and in [11] were 32.5 nM and 19.4 nM, respectively.

`O[C@H]1CCC[C@@H]1N1CCN(CCCc2ccccc2Br)CC1` (relative stereo): the figures for the Ki in data set [10] and in data set [11] were 116 nM and 37.1 nM, respectively.
